In the library only some 3.8% were active in any assay of this set; here they are far more common.
hERG rescue = compounds protecting human hERG from proarrhythmic drug block | Q12809 | CHO-hERG, FluxOR thallium flux, dofetilide IC70 present | activation (rescue from dofetilide block), less the hit threshold, % at 10 µM | actives 0.51% (n = 310,000) | AID 1511;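 active = activation above the mean of controls blocked by dofetilide plus 5 SD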;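 note: thallium influx through hERG after potassium depolarization seen as dye fluorescence rise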
Kir21 block = blocks the mouse Kir2.1 inward-rectifier potassium channel; P35561; B-score at 10 µM; actives 0.85% (n = 310,000); HEK293-Kir2.1, FluxOR thallium flux fluorescence; stronger effect = lower value;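 active = fluorescence ratio B-score at or below minus 3 SD of library scores, with starting-brightness B-score within 2 SD, cut at about -4.2 in these data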;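 note: channel flux triggered by added potassium and thallium sulfate stimulus; B-score of peak minus minimum fluorescence over baseline after thallium stimulus; more negative B-score means stronger Kir2.1 block with less thallium influx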
KCNK9 block = inhibitors of human KCNK9 two-pore domain potassium channel | B-score at 10 µM | HEK293 KCNK9, FluxOR thallium flux fluorescence; stronger effect = lower value | actives 1.2% (n = 310,000) | Q9NPC2 | AID 488922;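 active = ratio B-score over 3 SD below the library mean, with starting fluorescence within 5 SD of its mean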;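 note: negative B-score means less thallium flux so channel inhibition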
KCNQ1 pot = potentiates or activates the human KCNQ1 potassium channel. CHO-K1 KCNQ1, thallium flux FluxOR fluorescence; stronger effect = higher value. B-score at 10 µM. actives 0.35% (n = 310,000). AID 2648;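 active = fluorescence ratio B-score, a plate-corrected score, at least three library SD, with initial intensity B-score within 5 SD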
Target sequence (P51787 whole entry, looked up): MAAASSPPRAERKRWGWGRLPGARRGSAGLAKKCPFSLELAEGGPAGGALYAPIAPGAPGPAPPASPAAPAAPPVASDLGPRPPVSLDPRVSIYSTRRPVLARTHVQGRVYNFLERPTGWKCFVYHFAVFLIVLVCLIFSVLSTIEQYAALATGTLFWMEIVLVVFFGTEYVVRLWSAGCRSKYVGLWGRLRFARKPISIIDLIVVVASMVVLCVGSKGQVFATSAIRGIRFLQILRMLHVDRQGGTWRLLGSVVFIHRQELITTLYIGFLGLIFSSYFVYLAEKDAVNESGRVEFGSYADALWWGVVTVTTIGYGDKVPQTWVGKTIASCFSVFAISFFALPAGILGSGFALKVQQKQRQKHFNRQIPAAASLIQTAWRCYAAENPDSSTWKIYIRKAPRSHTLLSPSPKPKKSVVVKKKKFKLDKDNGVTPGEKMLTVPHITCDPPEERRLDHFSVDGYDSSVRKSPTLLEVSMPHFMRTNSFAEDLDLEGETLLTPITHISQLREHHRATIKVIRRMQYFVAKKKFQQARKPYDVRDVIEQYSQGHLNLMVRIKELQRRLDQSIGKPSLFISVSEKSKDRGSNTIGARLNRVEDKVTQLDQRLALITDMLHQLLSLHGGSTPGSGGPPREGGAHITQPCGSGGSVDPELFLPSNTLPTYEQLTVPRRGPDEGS
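System: Stable KCNQ1 CHO-K1 line | Incubation: 90 min dye loading and 20 min compound exposure, both at room temperature | Measure: Ratio B score | Medium: Assay buffer for compound exposure, DMSO matched across wells | Compound dosing: Single-concentration screen | Probe or stimulus: K+/Tl+ depolarizing stimulus | Measured by: Kinetic FluxOR fluorescence, 10 s baseline plus 110 s post-stimulus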
KCNK3 block = human KCNK3 channel inhibition, primary screen; CHO-KCNK3 thallium flux, FluxOR fluorescence; stronger effect = lower value; AID 602410; actives 0.84% (n = 340,000); B-score at 10 µM;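 active = B-score under library mean minus 4 SD, starting fluorescence ratio at most library mean plus 5 SD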;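 note: more negative B-score means stronger inhibition of thallium flux through KCNK3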
KCNQ1 inh = blocks the human KCNQ1 potassium channel | P51787 | CHO-K1 KCNQ1, FluxOR thallium flux fluorescence; stronger effect = higher value | B-score at 10 µM | actives 1.3% (n = 310,000) | AID 2642;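 active = compounds whose thallium flux B-score, printed positive for inhibition, exceeds three library SD while starting fluorescence stays within three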;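 note: channel opened by potassium depolarization with thallium stimulus after 20 min compound exposure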
Numbers stand for hits; 0 = inactive; - = not tested or not shown.

SMILES	hERG rescue	Kir21 block	KCNK9 block	KCNQ1 pot	KCNK3 block	KCNQ1 inh
CCN(CC)c1ccc2cc(-c3nc4ccccc4[nH]3)c(=O)oc2c1	0	0	0	0	0	27
CCOC(=O)c1c(C)[nH]c(C(=O)N/N=C/c2cc([N+](=O)[O-])ccc2O)c1C	0	0	0	0	0	9
Cc1cc(C)c(NS(=O)(=O)c2cccc3cccnc23)c(C)c1	0	-4.4	0	0	0	0
COc1ccccc1NC(=O)Cc1noc(CSc2cccc[n+]2[O-])n1	0	0	0	0	0	0
COc1ccc(C(=O)c2coc3ccc(O)c(CN4CCOCC4)c23)cc1	0	-4.7	0	0	0	0
CCC(C)[C@H]1COCCS(=O)(=O)N1Cc1ccccc1 (stereo partly drawn)	0	0	0	0	0	0
CC1(c2nnc(-c3ccc(Cl)cc3)o2)CC(c2c(Cl)cccc2Cl)=NO1 (stereo not drawn)	0	0	-7.58	0	0	0
CCCn1c(SCC(=O)Nc2ccc3c(c2)OCCO3)nnc1-c1ccco1	0	0	0	0	0	0
O=C(N/N=C/c1cc([N+](=O)[O-])ccc1O)c1cc(-c2ccccc2)nc2ccccc12	0	0	0	0	0	7
CC1CCCC(NC(=O)CCS(=O)(=O)c2cc3c(cc2Cl)NC(=O)CO3)C1C (stereo not drawn)	0	0	0	0	0	0
COc1ccc([N+](=O)[O-])cc1NC(=O)c1cn(-c2ccc(C)c(C)c2)c(=O)c2ccccc12	0	0	0	0	0	0
CCN1/C(=C/C=C/C=C/c2sc3ccccc3[n+]2CC)Sc2ccccc21	0	0	0	0	-	17
COc1ccc2c(C)cc3n[nH]c(=S)n3c2c1	0	0	0	0	0	0
c1ccc(CCCNc2ncnc3nc[nH]c23)cc1	6.0	0	0	0	0	0
Cn1cccc1C(=O)NC(=O)COC(=O)c1ccccc1O	5.3	0	0	0	0	0
CCOc1ccc(C(C)NC(=O)c2ccc3c(c2)NC(=O)C(C)S3)cc1OCC (stereo not drawn)	-	-	-	-	0	-
COc1ccccc1N=c1oc2cc(O)ccc2cc1C(N)=O	0	0	0	0	0	0
COc1ccc(NC(=O)c2csc(Cc3ccc(Cl)cc3)n2)cc1	0	0	0	0	0	0
Oc1ccccc1Nc1nc(NCC2CCCO2)c2ccccc2n1 (stereo not drawn)	0	-11.5	0	0	0	0
COC(=O)c1ccc(C(=O)NC(=S)Nc2nc3c(s2)CCCC3)cc1	0	0	0	23	0	0
O=C(c1ccc(OCCN2CCCCC2)cc1)c1c(-c2ccc(O)cc2)sc2cc(O)ccc12	0	0	0	0	0	9
Cc1cccc(OCC(=O)NCCCNC(=O)c2cnccn2)c1	0	0	0	0	0	0
O=S(=O)(NCCc1cn2ccccc2n1)c1ccc(-c2ccccc2)cc1	0	-4.2	0	0	0	0
OCCN(Cc1ccccc1)Cc1ccc(C(F)(F)F)cc1	0	0	-6.9	0	0	0
COc1ccc(C[C@H]2CN3C(=NC[C@@H]3C(C)C)N2C[C@H](C)NC(=O)c2ccc(C)c(Br)c2)cc1	0	-7.9	0	0	0	0
SMILES	hERG rescue	Kir21 block	KCNK9 block	KCNQ1 pot	KCNK3 block	KCNQ1 inh
COc1cccc(C(=O)NNC(=O)C(=O)Nc2ccc(C)cc2)c1	27	0	0	37	0	0
Cc1cccc(C)c1NC(=O)N1CCC(n2cnc3ccccc32)CC1	0	0	0	0	0	0
O=C(COC(=O)CC(c1ccccc1)c1ccccc1)NCc1ccccc1	0	-5.81	0	0	0	0
Cc1ccc(C(=O)NCCSCc2ccc(Cl)cc2Cl)cc1[N+](=O)[O-]	0	0	0	0	0	8
COc1ccc(Cl)cc1NS(=O)(=O)c1cccc(C(=O)NCC(C)(C)N2CCOCC2)c1	-	-	-	-	-9	-
CC(OCC(O)CN(C)CCOc1ccccc1)c1ccc(Cl)cc1 (stereo not drawn)	0	-5	0	0	0	0
O=C(NC1CC(=O)N(c2ccc3c(c2)OCCO3)C1)N1CCC(O)CC1 (stereo not drawn)	0	0	0	0	0	0
Cc1ccc(-n2ncc3c(SCc4ccccc4)ncnc32)cc1	8.6	0	0	0	0	0
Cc1cc(N/N=C/c2ccc(Cl)cc2)nc(NCc2ccccc2)n1	0	0	0	0	0	0
CC(C)C(=O)Nc1cc2c3c(c1)CCN3C(=O)CC2	0	0	0	0	0	0
Cc1ccc(C(=O)NCC(=O)OCCCOC(=O)CNC(=O)c2ccc(C)c(C)c2)cc1C	-	-	-	-	0	-
COc1cc(OC)c(OC)cc1CNC(=O)c1cc(=O)c2ccccc2o1	0	0	0	9	0	0
O=C(NC(Cc1ccccc1)C(=O)O)/C(=C/c1ccc(F)cc1)NC(=O)c1ccccc1 (stereo not drawn)	0	0	0	0	0	0
Cn1cccc1C(=O)NC(=O)COC(=O)c1ccc(O)cc1	0	0	0	0	0	0
COc1cc(C(=O)NC(=S)N(CCC#N)Cc2cccnc2)cc(OC)c1OC	-	-	-	-	0	-
COc1ccc(C(=O)NNC(=O)C(=O)Nc2cccc3ccccc23)cc1	31	0	0	34	0	0
CCSc1nc(=S)cc(C)[nH]1	25.4	0	0	24	0	0
CN1CCCC(CC2Oc3ccccc3Sc3ccccc32)C1 (stereo not drawn)	0	0	0	0	0	0
Cc1cc(C)n(C(=O)/C(C#N)=N/Nc2cc(Cl)cc(Cl)c2)n1	0	0	0	0	0	8
Cc1ccc(OCCCCCCN2CCNCC2)c(Br)c1	0	-5.6	0	0	0	0
O=C(c1ccc(N2CCOCC2)cc1[N+](=O)[O-])N1CCOCC1	0	0	0	0	0	0
CCOC(=O)c1ccccc1NC(=O)Cc1c(C(=O)O)n(C)c2ccccc12	0	0	0	0	0	0
COc1ccccc1NC1CCCCC1NS(=O)(=O)c1ccccc1 (stereo not drawn)	0	0	0	0	0	0
Cc1nn(-c2ccccc2)c(Cl)c1CN(C(=O)CCl)c1ccc(Cl)cc1	0	0	0	0	0	0
COc1ccc(C(=O)C2CCN(C(=O)c3ccc(F)cc3)CC2)cc1	0	0	0	0	0	0
Cc1ccc(O)c(NC(=O)c2ccco2)c1	0	0	0	0	0	0
